Bioassay records from PubChem.
DENV2 CPE: protects cells from dengue virus 2 cytopathic effect | DENV2-infected cells, cytopathic effect rescue, plate reader | CPE inhibition, % at 9.99 µM | 1.7% of 350,000 active | AID 651640; in the data active means CPE inhibition above about 20%, passing the limit was not always enough; inconclusive means no clear call, values can overlap the other calls; tested in BHK-21 cells;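 further: 0% = median of neutral control wells and 100% = median of positive control wells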
SIRT5 inh: blocks human SIRT5 desuccinylation of peptide | Q9NXA8 | Purified SirT5, succinyl-peptide AMC, trypsin-coupled fluorescence | 1.1% of 330,000 active | inhibition, % at 15 µM; in the data active means inhibition above about 15%; inconclusive means no clear call, values can overlap the other calls
E-selectin induc: E-selectin induction on HUVECs | 0.37% of 260,000 active | P16581 | AID 686992 | activation, % at 7.58 µM | HUVEC E-selectin immunofluorescence imaging; normalized: neutral wells 0, TNF-alpha wells 100;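 active means mean E-selectin-positive cell signal at least 10% of the positive control, reached in at least 60% of replicates, without over 20% cell loss; inconclusive means no rule given, readout overlaps actives, possibly toxicity-flagged; inactive means the rest, including those meeting only one limit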
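Assay system: HUVEC, human umbilical vein endothelial cells / Amount: 3,000 HUVEC/well / Controls: TNF-alpha positive control, DMSO neutral control / Compound dosing: single concentration / Medium: EGM-2 over gelatin coat / Evaluation: percent E-selectin-positive cells / Signal: immunofluorescence imaging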
Active calls of the source: *; ! = not active in a repeat. This is a sample that favours compounds with a hit; in the whole collection about 2.8% have one here.

Screening COCC(=O)Nc1ccc2c(c1)C(=O)N(C)[C@@H]1CC[C@H](CC(=O)OC)O[C@H]1CO2 returned DENV2 CPE -1 and E-selectin induc 0.
`COc1ccc(-c2cc3nc(-c4ccccc4)cc(N4CCN(C(=O)c5ccsc5)CC4)n3n2)cc1` gave DENV2 CPE 63*, SIRT5 inh -13 and E-selectin induc 2.
Screening O=C(Oc1ccccc1)c1cccc2cccc(C(=O)Oc3ccccc3)c12 returned DENV2 CPE 8, SIRT5 inh -1 and E-selectin induc 0.
For Cc1ccccc1S(=O)(=O)N1CC[C@@H]2[C@H](CO)Nc3ccc(-c4cccc(F)c4)cc3[C@@H]21 the results were DENV2 CPE -6 and E-selectin induc 0.
`COc1cccc(-c2ccc([C@@H]3[C@H](CO)N4C(=O)CN(C(=O)C5CCCC5)C[C@@H]34)cc2)c1` gave DENV2 CPE -7, SIRT5 inh -15 and E-selectin induc -1.
`O=C(O)c1ccc(S(=O)(=O)N(Cc2ccccc2)C2CCCCC2)cc1` gave DENV2 CPE -1, SIRT5 inh 22* and E-selectin induc 24.
Screening CO[C@@H]1CN(C)C(=O)c2ccc(NC(=O)c3ccc(F)cc3)cc2OC[C@@H](C)N(C(C)=O)C[C@@H]1C returned DENV2 CPE 5, SIRT5 inh -2 and E-selectin induc 0.
`O=C(NCC[C@@H]1CC[C@@H](NS(=O)(=O)c2ccccc2)[C@@H](CO)O1)c1ccc2c(c1)OCO2` gave DENV2 CPE -4, SIRT5 inh 3 and E-selectin induc -2.
For Cc1cc(C(=O)Nc2ccc3c(c2)C(=O)N(C)[C@@H]2CC[C@H](CC(=O)N[C@H](C)c4ccccc4)O[C@H]2CO3)no1 the results were DENV2 CPE -5, SIRT5 inh -4 and E-selectin induc 1.
Screening Cc1cccc(C)c1NC(=O)COC(=O)c1cc(=O)[nH]c2ccccc12 returned DENV2 CPE inconclusive, SIRT5 inh 17* and E-selectin induc 2.
`CC(C)CC#Cc1ccc2c(c1)O[C@H](CN(C)C(=O)c1ccccc1F)[C@@H](C)CN([C@@H](C)CO)S2(=O)=O` gave DENV2 CPE 32*, SIRT5 inh 9 and E-selectin induc 0.
c1ccc(CCNCCCOc2cccc3ccccc23)cc1 was read as DENV2 CPE 35* and SIRT5 inh -4.
For C/C=C/c1ccc2c(c1)[C@H]1[C@H](CCN1S(=O)(=O)c1ccccc1F)[C@H](CO)N2 the results were DENV2 CPE 25* and E-selectin induc 0.
Screening OC[C@H]1Nc2ccc(-c3ccc(F)cc3)cc2[C@H]2[C@@H]1CCN2Cc1ccc(F)cc1 returned DENV2 CPE -27.
`Cc1ccc(S(=O)(=O)Nc2ccc(O)c3ncccc23)cc1` gave DENV2 CPE 107*.
Screening O=C1COc2ccc(C(=O)COC(=O)Cc3ccc(Cl)cc3)cc2N1 returned DENV2 CPE -3, SIRT5 inh 1 and E-selectin induc 0.
C[C@@H]1CCCCO[C@H](CN(C)C(=O)Cc2ccccc2)[C@@H](C)CN([C@@H](C)CO)C(=O)c2cc(NC(=O)Nc3ccc4c(c3)OCO4)ccc2O1 was read as DENV2 CPE inconclusive, SIRT5 inh 3 and E-selectin induc 0.
COC(=O)C[C@@H]1CC[C@H]2[C@@H](COC[C@H](O)CN2S(=O)(=O)c2ccccc2C)O1 was read as DENV2 CPE -3, SIRT5 inh -1 and E-selectin induc 0.
For C[C@@H]1CN([C@@H](C)CO)C(=O)c2cc(NC(=O)Nc3ccc4c(c3)OCO4)ccc2O[C@@H]1CN(C)Cc1ccccc1 the results were DENV2 CPE 4, SIRT5 inh 3 and E-selectin induc 0.
For CC(=O)N1[C@@H]2c3ccc(-c4ccc(F)cc4)c(=O)n3C[C@@H]2[C@@H](CO)[C@@H]1C(=O)N(C)C the results were DENV2 CPE inconclusive, SIRT5 inh -18 and E-selectin induc 0.
`COCCNC(=O)C[C@@H]1C[C@H]2c3cc(NC(=O)c4cccnc4)ccc3O[C@H]2[C@H](CO)O1` gave DENV2 CPE inconclusive, SIRT5 inh -3 and E-selectin induc 0.
Screening COc1ccccc1C#Cc1ccc2c(c1)[C@@H]1[C@@H](CCN1C(=O)c1ccccc1)[C@@H](CO)N2 returned DENV2 CPE -5, SIRT5 inh 6 and E-selectin induc 0.
For CC(C)NC(=O)Nc1ccc2c(c1)C(=O)N([C@@H](C)CO)C[C@@H](C)[C@H](CN(C)C(=O)Nc1ccc3c(c1)OCO3)O2 the results were DENV2 CPE 28*, SIRT5 inh -1 and E-selectin induc 0.
